Screens (PubChem)
S1P2 antag = blocks the human S1P2 receptor | cell-based S1P2 antagonist assay, inhibition at 5 uM | inhibition, % at 5 µM | 97,000 compounds, 0.21% hits | AID 736; in the data active = inhibition above about 45%;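 also: CRE beta-lactamase reporter cells expressing human S1P2 stimulated with S1P; 0% = agonist at EC80 alone and 100% = agonist plus reference antagonist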
Target sequence (O95136 whole entry, looked up): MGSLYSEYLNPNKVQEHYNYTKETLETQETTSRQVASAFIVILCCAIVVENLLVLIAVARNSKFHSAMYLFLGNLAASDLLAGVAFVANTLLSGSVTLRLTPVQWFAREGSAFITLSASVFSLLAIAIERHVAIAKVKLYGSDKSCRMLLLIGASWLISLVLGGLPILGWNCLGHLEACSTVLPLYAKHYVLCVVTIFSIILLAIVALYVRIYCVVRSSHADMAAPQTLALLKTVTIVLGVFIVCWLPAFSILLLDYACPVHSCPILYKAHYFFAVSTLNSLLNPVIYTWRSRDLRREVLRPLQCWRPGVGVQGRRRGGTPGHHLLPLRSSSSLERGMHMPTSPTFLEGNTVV
GALR2 antag = blocks the human galanin receptor 2; O43603; GALR2-expressing cells, antagonist mode; inhibition, % at 4 µM; 140,000 compounds, 0.39% hits; AID 828; in the data active = inhibition above about 27%;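 also: cells stimulated with galanin 1-16 at roughly its EC80; 0% = agonist challenge control and 100% = basal control without agonist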
HIV Rev-RRE inh = inhibitors of HIV-1 Rev-RRE RNA interaction | P05866 | Rev peptide-RRE RNA binding, FRET | inhibition, % at 8 µM | 97,000 compounds, 0.79% hits;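 active = inhibition above the screen-wide mean plus 3 SD, cut at about 35% in these data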;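 also: 0% = median DMSO wells and 100% = median Neomycin B control wells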
Target sequence (P05866 whole entry, looked up): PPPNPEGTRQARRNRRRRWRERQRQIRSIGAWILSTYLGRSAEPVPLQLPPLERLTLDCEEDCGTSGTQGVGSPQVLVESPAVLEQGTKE
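Material: labelled RRE RNA duplex and labelled Rev peptide / Buffer or medium: HEPES pH 7.5 salt buffer with EDTA / Compound dosing: single point, 8 µM final nominal compound concentration / Benchmarks: DMSO low control, neomycin B high control / Timing: 5 min preincubation and 15 min binding, 25 °C / Technique: FRET fluorescence readout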
GALR2 agonist = activates the human galanin receptor 2 | O43603 | GALR2-expressing cells, agonist activation read-out | activation, % (no concentration beside the values) | 140,000 compounds, 0.48% hits | AID 803; in the data active = activation above about 5%, passing the limit was not always enough;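 also: 0% = vehicle buffer wells and 100% = reference agonist at full effect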
S1P2 agonist = activates the human S1P2 receptor; S1P2-expressing cell line, agonist reporter read-out; O95136; activation, % at 4.5 µM; 97,000 compounds, 0.46% hits; in the data active = activation above about 16%;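 also: 0% = vehicle low control and 100% = maximal reference agonist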
GALR2 agon conf = GALR2 (human) agonism confirmed. shares compounds with GALR2 agonist. GALR2-expressing cells, agonist activation. activation, % at 5.6 µM. 460 compounds, 10% hits; in the data active = activation above about 8.4%;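 also: 0% = buffer-only vehicle wells and 100% = full reference agonist response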
BLA act counter = activates beta-lactamase reporter in GALR2 agonist counterscreen | shares compounds with GALR2 agonist | CHO NFAT-bla reporter, beta-lactamase FRET activation | activation, % at 5.6 µM | 460 compounds, 10% hits | AID 865;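 active = activation above the screen-wide mean activation plus 3 SD, cut at about 8% in these data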;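 also: 0% = DMSO with PBS wells and 100% = thapsigargin positive control wells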
* = called active by the depositor; · = not tested or not shown; [ ] = remark or other dose. A selection: hits, their analogues and other compounds. The true share with any hit is near 1.6%.

SMILES	S1P2 antag	GALR2 antag	HIV Rev-RRE inh	GALR2 agonist	S1P2 agonist	GALR2 agon conf	BLA act counter
CCC(C)(C)NC(=O)C(c1cccn1C)N(Cc1ccc(OC)cc1)C(=O)Cn1nnc2ccccc21 (stereo unspecified)	3	1	-5	9	-2	6	7
C=CCN1C(=O)N/C(=C/c2ccccc2OCC(=O)Nc2ccc(F)cc2)C1=O	·	9	·	0	·	·	·
Cc1ccc(CNC(=O)c2ccc3nc4[nH]c5ccccc5c4nc3c2)cc1	·	5	·	14*	·	8.7*	6
Cc1n[nH]c(C)c1N1C(=O)c2cccc3cc(Br)cc(c23)C1=O	-10	-5	12	-1	-5	·	·
O=c1oc2ccccc2cc1-c1nc2c(s1)CCc1ccccc1-2	·	25	·	10*	·	3	2
COc1cc(NS(=O)(=O)c2ccc(Cl)cc2)c(C(=O)O)cc1OC	·	0	·	-1	·	·	·
N/C(=N\O)c1ccc(NC(=O)c2cccs2)cc1	·	3	·	25*	·	-1	-2
CC(=O)c1c(C)[nH]c(C(=O)COc2ccc(C#N)cc2)c1C	8	8	4	-1	-7	·	·
c1nc(NCC2CCCO2)c2[nH]cnc2n1 (stereo unspecified)	6	0	5	-1	-7	·	·
Nc1c(C(=O)c2ccc(Cl)cc2)sc2c1c(=O)[nH]c(=O)n2-c1ccccc1	·	-15	·	22*	·	6	4
CCOc1ccc(OCCN2C(=O)NC(Cc3c[nH]c4ccccc34)C2=O)cc1 (stereo unspecified)	6	3	2	-2	-6	·	·
Cc1ccc(N(CC(=O)NCCSc2nc3ccccc3s2)S(=O)(=O)c2ccccc2)c(C)c1	·	-2	·	-2	·	·	·
O=C(COc1ccccc1)Nc1sc2c(c1C(=O)NCc1cccnc1)CCCC2	16	-8	-3	10	-3	4	-2
C=CCC(CC=C)(NC(=O)c1ccccc1C(=O)O)c1ccccc1	·	4	·	0	·	·	·
Cc1ccc(S(=O)(=O)Cn2nnnc2C(c2ccccc2)N2CCN(c3ccccc3)CC2)cc1 (stereo unspecified)	-2	18	5	29*	-11	-1	-4
Cc1ccccc1N1CCN(C2=NC(=O)/C(=C/c3cn[nH]c3-c3ccccc3)S2)CC1	·	4	·	-2	·	·	·
O=C(O)c1cccc(NC(=S)NC(=O)C(c2ccccc2)c2ccccc2)c1	20	-8	3	8	-4	-1	-1
CN(C)CCNC(=O)NC(=O)c1ccc(Cl)cc1	·	5	·	21*	·	-1	-2
CC(=O)c1cc(C)ccc1OC(=O)c1ccco1	11	6	5	11*	-2	-1	2
N#CC12C(N)=NC3(OCCO3)C1(C#N)C1=C(CCC1)NC2c1ccccc1 (stereo unspecified)	3	-2	11	-2	-6	·	·
O=C(COC(=O)COc1ccc(Br)cc1)Nc1cccnc1Cl	·	-16	·	34*	·	-1	-1
Nc1nc2sc3c(c2cc1C(=O)N1CCOCC1)CCCC3	-1	13	4	-4	-9	·	·
C=CCn1c(C)c(C(C)=O)c(N2CCCC2)nc1=S	7	-3	10	-1	-6	·	·
O=C(CCc1ccccc1)Nc1ncn[nH]1	3	0	-3	-3	-4	·	·
COc1ccc(-c2noc(-c3cc4ccccc4oc3=O)n2)cc1	7	-6	7	0	-3	·	·
SMILES	S1P2 antag	GALR2 antag	HIV Rev-RRE inh	GALR2 agonist	S1P2 agonist	GALR2 agon conf	BLA act counter
COCCN1C=C(C(=O)OC)C(c2cc(Br)c(OC)c(OC)c2)C(C(=O)OC)=C1	-23	6	2	10	10	1	4
Cc1ccc(OC(=O)c2sc(Cl)nc2C)cc1C	·	-12	·	1	·	·	·
CN(Cc1cc([N+](=O)[O-])c2cccnc2c1O)C1CCCCC1	·	6	·	23*	·	0	-2
O=S(=O)(c1ccc(N2CCN(CCO)CC2)nc1)N1CCCCC1	-16	-19	5	22*	-1	-1	-2
CCOc1ccc(C(=O)N/N=C/c2ccc(-c3ccc(S(=O)(=O)Nc4ncccn4)cc3)o2)cc1	26	4	5	1	-2	·	·
CCOC(=O)c1sc(NC(=O)Nc2ccccc2Cl)cc1C	·	9	·	13*	·	0	-2
COc1ccc(C/C(C)=N/NC(=O)c2cccnc2)cc1	·	3	·	-1	·	·	·
CN(C)c1nc(-c2ccccc2)cc(C(F)(F)F)c1C#N	-5	3	17	10	0	4	6
CCCCCCc1cc2cc(C(=O)Nc3ccc(OC)cc3)c(=O)oc2cc1O	·	8	·	-1	·	·	·
CCOC(=O)CSc1nc2ccccc2n1CC(=O)N(C(C)C)C(C)C	-15	-7	0	1	1	·	·
C=CCNC(=O)/C(C#N)=C/c1cn(-c2ccccc2)nc1-c1cccs1	·	10	·	13*	·	11*	5
Cc1no[n+]([O-])c1COc1ccc(/C=N/n2nnnc2N)cc1	·	-2	·	-1	·	·	·
CCc1cc(=O)oc2c(CN3CCN(C)CC3)c(O)c(Cl)cc12	-39	-22	2	12*	11	1	3
Cc1ccc(COCC(CC(C)C)N2CCN(C(=O)c3cccc(C(F)(F)F)c3)CCC2=O)cc1 (stereo unspecified)	·	-13	·	8.9*	·	0	-4
Nc1c(C(=O)c2ccccc2)sc2c1c(=O)[nH]c(=O)n2-c1ccccc1	·	-13	·	3	·	·	·
CCOCCCNC(=O)C(c1ccc(C)cc1)N(Cc1cccs1)C(=O)CNC(C)=O (stereo unspecified)	·	8	·	-2	·	·	·
CCCCn1c(=NC(=O)c2ccco2)c(C(=O)OCC)cc2c(=O)n3ccccc3nc21	-9	-11	1	7	6	·	·
CC(C)(C)c1ccc(CSc2nnc(-c3ccccn3)n2Cc2ccco2)cc1	1	-6	6	-2	32*	·	·
O=C(Nc1ccc(N2CCN(c3ccc(O)cc3)CC2)cc1)Oc1ccccc1	-3	7	0	13*	-3	-1	-2
Cc1ccc2sc(C)[n+](CCC(C)S(=O)(=O)[O-])c2c1 (stereo unspecified)	·	-2	·	0	·	·	·
Cc1ccc(CNC(=O)CCNC(=O)c2ccc(Br)o2)cc1	-4	-14	8	28*	-2	-1	-2
COCC(C)NC(=O)COc1ccc(Cl)cc1Cl (stereo unspecified)	8	-7	1	10	-11	-1	-2
O=C(Oc1ccccc1)N1CCN(c2ccc(F)cc2)CC1	4	3	3	-1	-4	·	·
Cc1ccc(CN2C(=O)N/C(=C\c3ccc(N4CCOCC4)cc3)C2=O)cc1	·	12	·	8.7*	·	4	8
N=C1CCCN1CC(=O)c1ccc(Br)cc1	·	1	·	-1	·	·	·
